Article PMC3182445 (The Journal of General Physiology, 2011)
Where two headings read alike, the source gives them in different places.

How the values were obtained:
[1] = Free calcium concentration in bath medium by calcium ion selective electrode; format: physicochemical; conditions: agonist concentrations above 100 µM; Mg^2+-free buffer, Ca^2+ fixed at 950 µM
Outline: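 Free Ca2+ read with a Ca2+-selective electrode. Mg2+-free buffer: 147 mM NaCl, 3 mM KCl, 10 mM glucose, 10 mM HEPES, pH 7.35, with 0.95 mM Ca2+. ATP or BzATP at 0, 1, 3.2, 10, 32, 100 and 320 µM, diluted from 10 mM aqueous stocks. Millivolt readings converted using a semilogarithmic standard curve. Means of three experiments.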

rat P2X7R = target: T1, rat P2X7R (Rattus norvegicus, UniProt Q64663); format: cell-based
T1 sequence (Q64663 1-595): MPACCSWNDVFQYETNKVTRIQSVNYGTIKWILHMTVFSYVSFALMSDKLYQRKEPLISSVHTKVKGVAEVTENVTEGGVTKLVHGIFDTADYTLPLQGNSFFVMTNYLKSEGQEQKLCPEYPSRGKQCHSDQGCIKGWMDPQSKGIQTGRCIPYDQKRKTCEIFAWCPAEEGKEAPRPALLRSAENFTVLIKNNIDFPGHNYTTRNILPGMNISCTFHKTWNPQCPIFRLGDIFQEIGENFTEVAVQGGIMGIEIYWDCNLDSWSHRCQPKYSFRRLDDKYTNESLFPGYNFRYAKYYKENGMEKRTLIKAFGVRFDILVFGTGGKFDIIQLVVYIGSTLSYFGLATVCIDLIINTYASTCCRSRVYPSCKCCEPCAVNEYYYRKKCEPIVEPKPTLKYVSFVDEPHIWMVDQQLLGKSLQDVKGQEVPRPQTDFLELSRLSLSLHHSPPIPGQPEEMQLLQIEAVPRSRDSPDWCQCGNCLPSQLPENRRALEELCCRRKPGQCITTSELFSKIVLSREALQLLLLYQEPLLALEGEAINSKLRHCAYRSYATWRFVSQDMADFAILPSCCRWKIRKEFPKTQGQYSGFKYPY

rP2X7R-H130A mutant = format: cell-based, rat; conditions: 100 µM BzATP; 10 mM Ca^2+ vs Ca^2+-deficient medium
Outline: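 Rat P2X7R-H130A mutant transfected into HEK293 cells (2 µg DNA, Lipofectamine 2000, serum-free Opti-MEM 4.5 h, then 24–48 h), replated 2–10 h, EGFP-positive cells chosen. Whole-cell patch clamp at room temperature, −60 mV hold. Pipette: 145 mM NaCl, 10 mM EGTA, 10 mM HEPES, pH 7.35. Bath: Krebs-Ringer-like, 1 mM MgCl2, pH 7.35. 100 µM BzATP given in Ca2+-deficient or 10 mM Ca2+ medium. Four experiments, mean ± SEM.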

Compound: 2’(3′)-O-4-benzoylbenzoyl)ATP [BzATP]
- free Ca^2+ concentration in presence of BzATP relative to ATP (higher) [1]: 2–3%

Compound: Clc1cccc(-c2nnnn2Cc2cccnc2)c1Cl [A438079]
- time for effect on receptor deactivation (rat P2X7R; 100 µM A438079 applied during washout of 100 µM BzATP, Ca^2+-containing and Ca^2+-deficient medium): ~0.8 s
- potency relative to ATP (rat P2X7R; higher potency than ATP at rat receptor): ~3,000 fold
- potency relative to BzATP (rat P2X7R; higher potency than BzATP at rat receptor): 200 fold
- current generated when applied alone (rat P2X7R; no agonist, unpublished data): did not generate any current
- IC50 (rat P2X7R; read-out: IC50, inhibition of current, cells stimulated with 32 µM BzATP): ~0.3 µM
- IC50 (rat P2X7R; read-out: IC50, reduction of peak amplitude of current, applied together with 3.2 mM ATP, estimated): ~1 µM

Compound: [Ca+2] [Ca^2+, calcium]
- rightward shift in agonist (ATP, BzATP) dose-response (rat P2X7R; naive receptors, 2-mM Ca^2+-containing vs Ca^2+-deficient medium, 1 mM Mg^2+): ~0.5 log units
- decrease in the peak amplitude of current (rP2X7R-H130A mutant): 15 fold
